Laboratory results taken from ChEMBL document CHEMBL1121770, “Substituted imidazo[2,3-alpha]pyridine-2-carbamate anthelmintics” (1981).

Tests used:
Format in all cases: functional
Mus musculus [1] = assay: Compound was administered at 62.5 p.p.m. in the diet of mice, for percent reduction of Nematospiroides dubius in mice
Procedure, shortened: (§1)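 Mouse infection test run by Baker's method, three mice per treated group. Worm counts are averaged per mouse, and percent reduction is derived from them. Reductions below 20% are recorded as 0.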

Mus musculus [2] = assay: Compound was administered at 125 p.p.m. in the diet of mice, for percent reduction of Nematospiroides dubius in mice; procedure, shortened: as §1
Mus musculus [3] = assay: Compound was administered at 1000 p.p.m. in the diet of mice, for percent reduction of Nematospiroides dubius in mice; procedure, shortened: as §1
Mus musculus [4] = assay: Compound was administered at 500 p.p.m. in the diet of mice, for percent reduction of Nematospiroides dubius in mice; procedure, shortened: as §1
Mus musculus [5] = assay: Compound was administered at 250 p.p.m. in the diet of mice, for percent reduction of Nematospiroides dubius in mice; procedure, shortened: as §1

Q: What does the source list for `COC(=O)Nc1cn2cc(C(Cl)=C(Cl)Cl)ccc2n1`?
A: Reduction (Mus musculus [1]): 94%; Reduction (Mus musculus [2]): 94%

Q: What does the source list for `COC(=O)Nc1cn2ccccc2n1`?
A: Reduction (Mus musculus [3]): 54%; Reduction (Mus musculus [4]): 0%

Q: `COC(=O)Nc1cn2cc(Sc3ccccc3)ccc2n1` was tested. Which Reduction (Mus musculus [1]) did it give?
A: The Reduction was 0%.

Q: And the Reduction (Mus musculus [2])?
A: Its Reduction is 38%.

Q: And the Reduction (Mus musculus [5])?
A: The Reduction was 98%.

Q: What about the Reduction (Mus musculus [4]) of the same compound?
A: Its Reduction is 100%.

Q: Which Reduction (Mus musculus [1]) does the source give for `COC(=O)Nc1cn2cc([S+]([O-])c3ccccc3)ccc2n1` (centres undefined) here?
A: The Reduction was 35%.

Q: And the Reduction (Mus musculus [2])?
A: Its Reduction is 100%.

Q: How did the Reduction (Mus musculus [1]) turn out when `CCCSc1ccc2nc(NC(=O)OC)cn2c1` was run?
A: The Reduction was 0%.

Q: What about the Reduction (Mus musculus [2]) of the same compound?
A: The Reduction was 74%.

Q: What about the Reduction (Mus musculus [5]) of the same compound?
A: The Reduction was 100%.

Q: How did the Reduction (Mus musculus [1]) turn out when `CCCOc1ccc2nc(NC(=O)OC)cn2c1` was run?
A: Its Reduction is 0%.

Q: And the Reduction (Mus musculus [2])?
A: Its Reduction is 44%.

Q: What about the Reduction (Mus musculus [5]) of the same compound?
A: Its Reduction is 74%.

Q: With `COC(=O)Nc1cn2cc(C(=O)c3ccccc3)ccc2n1` as the compound, how does the Reduction (Mus musculus [3]) read?
A: The Reduction was 0%.

Q: What about the Reduction (Mus musculus [4]) of the same compound?
A: The Reduction was 0%.

Q: How did the Reduction (Mus musculus [1]) turn out when `COC(=O)Nc1nc2cc(C(Cl)=C(Cl)Cl)ccc2[nH]1` was run?
A: The Reduction was 57%.

Q: What about the Reduction (Mus musculus [2]) of the same compound?
A: Its Reduction is 69%.

Q: What about the Reduction (Mus musculus [5]) of the same compound?
A: Its Reduction is 99%.

Q: With `CC(C)OC(=O)Nc1ccc2[nH]c(-c3cscn3)nc2c1` [CAMBENDAZOLE] as the compound, how does the Reduction (Mus musculus [1]) read?
A: Its Reduction is 0%.

Q: And the Reduction (Mus musculus [2])?
A: Its Reduction is 0%.

Q: What about the Reduction (Mus musculus [5]) of the same compound?
A: Its Reduction is 73%.

Q: And the Reduction (Mus musculus [4])?
A: The Reduction was 100%.

Q: Which Reduction (Mus musculus [2]) does the source give for `c1ccc2[nH]c(-c3cscn3)nc2c1` [THIABENDAZOLE] here?
A: The Reduction was 0%.

Q: What about the Reduction (Mus musculus [5]) of the same compound?
A: The Reduction was 26%.

Q: And the Reduction (Mus musculus [3])?
A: Its Reduction is 100%.

Q: What about the Reduction (Mus musculus [4]) of the same compound?
A: Its Reduction is 86%.
